pIC50: −log10 of the molar value. Where a SMILES comes first, the peptide text is derived from it. Bridges are numbered along the chain shown (N, C = ends).
Key:
[1] = target: Neuronal acetylcholine receptor subunit alpha-6/alpha-3 (Homo sapiens) (UniProt P32297+Q15825); assay: Inhibition of human alpha6beta4 nAChR expressed in Xenopus laevis oocytes assessed as recovery of acethylcholine-evoked currents at 10 uM treated for 10 mins followed by compound washout by two-electrode voltage-clamp method relative to control; type: cell-based; parameters: scale not given: the % may be the effect or the level left; settings: Oocyte
Homo sapiens [2] = species: Homo sapiens; assay: Selectivity ratio of IC50 for human alpha7 nAChR to IC50 for human alpha6/alpha3beta4 nAChR
Summary of the method: (§1)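 Ratio of each subtype's IC50, from TEVC inhibition of ACh-evoked currents in X. laevis oocytes, to the IC50 at the same species' α6/α3β4 nAChR; IC50 values with 95% CI, n = number of oocytes.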

[3] = target: T1, Neuronal acetylcholine receptor; alpha3/beta2 (Homo sapiens, UniProt P17787+P32297); assay: Inhibition of human alpha3beta2 nAChR expressed in Xenopus laevis oocytes assessed as inhibition of acetylcholine-induced current response by two-electrode voltage-clamp method; type: cell-based, Oocyte
Summary of the method: (§2)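 Two-electrode voltage clamp of stage IV–V oocytes 1–5 days after equal-ratio cRNA injection; ACh 100 μM (β2-containing subtypes, α9α10), 1 s every 60 s in frog saline. Peptide perfused up to 1 μM, responses normalized to mean of three control responses; above 1 μM, 5 min static bath. IC50 with 95% CI; n = oocytes.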

[4] = target: T1, Neuronal acetylcholine receptor; alpha3/beta2; assay: Inhibition of human alpha3beta2 nAChR expressed in Xenopus laevis oocytes assessed as inhibition of acetylcholine-induced current response at 10 uM by two-electrode voltage-clamp method relative to control; type: cell-based; settings: Oocyte
Summary of the method: (§3)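 Oocytes (stage IV–V) injected with equal-ratio cRNAs of cloned subunits; TEVC 1–5 days post-injection. ACh 100 μM for β2-containing and α9α10 subtypes, 1 s pulses every 60 s. Peptide 10 μM in 5 min static bath; response normalized to ACh response after 5 min control-saline bath; mean ± SD, n = 4.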

[5] = target: T2, Neuronal acetylcholine receptor; alpha2/beta4 (Homo sapiens, UniProt P30926+Q15822); assay: Inhibition of human alpha2beta4 nAChR expressed in Xenopus laevis oocytes assessed as inhibition of acetylcholine-induced current response by two-electrode voltage-clamp method; type: cell-based, Oocyte
Summary of the method: (§4)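 TEVC on stage IV–V oocytes 1–5 days after equal-ratio cRNA injection (α2β4, α3β4, α4β4, α7). ACh 300 μM, 1 s pulses at 60 s intervals under frog saline perfusion. Peptide perfused to 1 μM, normalized to average of three control responses; higher concentrations by 5 min static bath. IC50 with 95% CI, n oocytes.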

Rattus norvegicus [6] = species: Rattus norvegicus; assay: Selectivity ratio of IC50 for rat alpha3beta2 nAChR to IC50 for rat alpha6/alpha3beta4 nAChR; summary of the method: as §1
[7] = target: Neuronal acetylcholine receptor; alpha2/beta4 (Rattus norvegicus, UniProt P12389+P12392); assay: Inhibition of rat alpha2beta4 nAChR expressed in Xenopus laevis oocytes assessed as inhibition of acetylcholine-induced current response by two-electrode voltage-clamp method; type: cell-based, Oocyte; summary of the method: as §4
Rattus norvegicus [8] = species: Rattus norvegicus; assay: Selectivity ratio of IC50 for rat alpha4beta4 nAChR to IC50 for rat alpha6/alpha3beta4 nAChR; summary of the method: as §1
[9] = target: Neuronal acetylcholine receptor; alpha4/beta2 (Rattus norvegicus) (UniProt P09483+P12390); assay: Inhibition of rat alpha4beta2 nAChR expressed in Xenopus laevis oocytes assessed as inhibition of acetylcholine-induced current response at 10 uM by two-electrode voltage-clamp method relative to control; type: cell-based; settings: Oocyte; summary of the method: as §3
[10] = target: T2, Neuronal acetylcholine receptor; alpha2/beta4; assay: Inhibition of human alpha2beta4 nAChR expressed in Xenopus laevis oocytes assessed as inhibition of acetylcholine-induced current response at 10 uM by two-electrode voltage-clamp method relative to control; type: cell-based; settings: Oocyte
Summary of the method: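 Stage IV–V X. laevis oocytes expressing equal-ratio cRNAs of α2β4, α3β4, α4β4 or α7 subunits; TEVC 1–5 days after injection. ACh 300 μM, 1 s at 60 s intervals. 10 μM peptide as 5 min static bath, normalized to ACh response after 5 min bath of control saline; mean ± SD, n = 4.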

Homo sapiens [11] = species: Homo sapiens; assay: Selectivity ratio of IC50 for human alpha4beta4 nAChR to IC50 for human alpha6/alpha3beta4 nAChR; summary of the method: as §1
[12] = target: Nicotinic acetylcholine receptor alpha-1/beta-1/delta/epsilon (Homo sapiens) (UniProt P02708+P11230+Q07001+Q04844); assay: Inhibition of human alpha1beta1deltaepsilon nAChR expressed in Xenopus laevis oocytes assessed as inhibition of acetylcholine-induced current response at 10 uM by two-electrode voltage-clamp method relative to control; type: cell-based; settings: Oocyte
Summary of the method: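 Human α1, β1, δ and ε cDNAs injected in equal ratios into the nucleus of stage IV–V X. laevis oocytes; TEVC 1–5 days later. ACh 100 μM, 1 s pulses at 60 s intervals. Peptide 10 μM applied as 5 min static bath; response normalized to ACh response after 5 min bath of control saline; mean ± SD, n = 4.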

Homo sapiens [13] = species: Homo sapiens; assay: Selectivity ratio of IC50 for human alpha9alpha10 nAChR to IC50 for human alpha6/alpha3beta4 nAChR; summary of the method: as §1
[14] = target: Neuronal acetylcholine receptor; alpha4/beta4 (Rattus norvegicus, UniProt P09483+P12392); type: cell-based, Oocyte
Rattus norvegicus [15] = species: Rattus norvegicus; assay: Selectivity ratio of IC50 for rat alpha4beta2 nAChR to IC50 for rat alpha6/alpha3beta4 nAChR; summary of the method: as §1
[16] = target: Neuronal acetylcholine receptor; alpha3/beta2 (Rattus norvegicus) (UniProt P04757+P12390); assay: Inhibition of rat alpha3beta2 nAChR expressed in Xenopus laevis oocytes assessed as inhibition of acetylcholine-induced current response at 10 uM by two-electrode voltage-clamp method relative to control; type: cell-based; settings: Oocyte; summary of the method: as §3
[17] = target: Neuronal acetylcholine receptor; alpha3/beta4 (Homo sapiens, UniProt P30926+P32297); assay: Inhibition of human alpha3beta4 nAChR expressed in Xenopus laevis oocytes assessed as inhibition of acetylcholine-induced current response by two-electrode voltage-clamp method; type: cell-based, Oocyte; summary of the method: as §4
[18] = Inhibition of human alpha4beta4 nAChR expressed in Xenopus laevis oocytes assessed as inhibition of acetylcholine-induced current response by two-electrode voltage-clamp method; type: cell-based; settings: Oocyte; summary of the method: as §4
[19] = target: Nicotinic acetylcholine receptor alpha6/alpha3/beta4 (Homo sapiens, UniProt P30926+P32297+Q15825); type: cell-based, Oocyte
[20] = target: Neuronal acetylcholine receptor; alpha3/alpha6/beta2/beta3 (Homo sapiens, UniProt P17787+P32297+Q05901+Q15825); assay: Inhibition of human alpha6/alpha3beta2beta3 nAChR expressed in Xenopus laevis oocytes assessed as inhibition of acetylcholine-induced current response by two-electrode voltage-clamp method; type: cell-based, Oocyte; summary of the method: as §2
[21] = target: Neuronal acetylcholine receptor; alpha9/alpha10 (Homo sapiens) (UniProt Q9UGM1+Q9GZZ6); assay: Inhibition of human alpha9alpha10 nAChR expressed in Xenopus laevis oocytes assessed as inhibition of acetylcholine-induced current response at 10 uM by two-electrode voltage-clamp method relative to control; type: cell-based; settings: Oocyte; summary of the method: as §3
Rattus norvegicus [22] = species: Rattus norvegicus; assay: Selectivity ratio of IC50 for rat alpha6/alpha3beta2beta3 nAChR to IC50 for rat alpha6/alpha3beta4 nAChR; summary of the method: as §1
[23] = target: Neuronal acetylcholine receptor subunit alpha-7 (Homo sapiens, UniProt P36544); assay: Inhibition of human alpha7 nAChR expressed in Xenopus laevis oocytes assessed as inhibition of acetylcholine-induced current response by two-electrode voltage-clamp method; type: cell-based, Oocyte; summary of the method: as §4

Sequence of Neuronal acetylcholine receptor; alpha3/alpha6/beta2/beta3 (P17787 whole entry): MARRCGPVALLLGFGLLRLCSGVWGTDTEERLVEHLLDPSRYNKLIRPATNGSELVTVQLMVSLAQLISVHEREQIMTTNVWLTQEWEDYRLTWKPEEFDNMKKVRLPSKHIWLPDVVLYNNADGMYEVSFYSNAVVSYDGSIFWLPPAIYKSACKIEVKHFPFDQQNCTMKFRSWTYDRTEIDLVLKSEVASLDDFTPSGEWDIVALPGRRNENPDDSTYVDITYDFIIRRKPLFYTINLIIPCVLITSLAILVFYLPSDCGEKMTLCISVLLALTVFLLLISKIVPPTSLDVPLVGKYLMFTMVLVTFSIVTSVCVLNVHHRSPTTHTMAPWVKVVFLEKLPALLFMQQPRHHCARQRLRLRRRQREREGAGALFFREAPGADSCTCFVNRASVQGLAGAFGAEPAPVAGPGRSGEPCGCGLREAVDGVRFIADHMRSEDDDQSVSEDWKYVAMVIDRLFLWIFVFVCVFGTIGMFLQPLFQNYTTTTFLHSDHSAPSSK
Sequence of Neuronal acetylcholine receptor; alpha3/alpha6/beta2/beta3 (P32297 whole entry): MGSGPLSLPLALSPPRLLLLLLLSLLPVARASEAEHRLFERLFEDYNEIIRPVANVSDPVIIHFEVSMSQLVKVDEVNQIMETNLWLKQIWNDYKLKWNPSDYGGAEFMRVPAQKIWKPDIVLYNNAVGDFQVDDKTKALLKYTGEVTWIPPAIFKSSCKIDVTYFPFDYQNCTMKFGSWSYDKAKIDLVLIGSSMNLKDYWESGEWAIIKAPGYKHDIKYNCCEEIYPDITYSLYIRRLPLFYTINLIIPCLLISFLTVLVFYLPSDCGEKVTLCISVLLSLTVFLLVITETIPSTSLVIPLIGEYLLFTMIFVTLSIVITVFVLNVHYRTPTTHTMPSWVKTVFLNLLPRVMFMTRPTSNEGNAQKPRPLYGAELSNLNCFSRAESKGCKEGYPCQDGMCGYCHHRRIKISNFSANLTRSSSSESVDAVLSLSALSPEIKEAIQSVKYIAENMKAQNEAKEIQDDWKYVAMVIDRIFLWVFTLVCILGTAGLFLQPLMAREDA
Sequence of Neuronal acetylcholine receptor; alpha3/alpha6/beta2/beta3 (Q15825 whole entry): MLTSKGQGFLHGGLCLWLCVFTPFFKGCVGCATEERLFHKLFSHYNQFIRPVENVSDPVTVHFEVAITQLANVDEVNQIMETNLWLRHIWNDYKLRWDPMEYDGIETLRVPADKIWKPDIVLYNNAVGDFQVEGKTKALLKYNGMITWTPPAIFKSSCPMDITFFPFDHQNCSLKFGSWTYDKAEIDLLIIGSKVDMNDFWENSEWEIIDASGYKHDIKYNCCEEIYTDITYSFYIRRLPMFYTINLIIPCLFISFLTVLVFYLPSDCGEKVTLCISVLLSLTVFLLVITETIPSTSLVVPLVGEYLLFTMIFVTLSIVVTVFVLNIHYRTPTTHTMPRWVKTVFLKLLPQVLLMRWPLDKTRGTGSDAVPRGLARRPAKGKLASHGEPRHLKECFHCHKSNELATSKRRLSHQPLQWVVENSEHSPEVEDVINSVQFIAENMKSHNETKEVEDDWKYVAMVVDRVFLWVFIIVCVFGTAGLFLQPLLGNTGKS
Sequence of Neuronal acetylcholine receptor; alpha3/alpha6/beta2/beta3 (Q05901 whole entry): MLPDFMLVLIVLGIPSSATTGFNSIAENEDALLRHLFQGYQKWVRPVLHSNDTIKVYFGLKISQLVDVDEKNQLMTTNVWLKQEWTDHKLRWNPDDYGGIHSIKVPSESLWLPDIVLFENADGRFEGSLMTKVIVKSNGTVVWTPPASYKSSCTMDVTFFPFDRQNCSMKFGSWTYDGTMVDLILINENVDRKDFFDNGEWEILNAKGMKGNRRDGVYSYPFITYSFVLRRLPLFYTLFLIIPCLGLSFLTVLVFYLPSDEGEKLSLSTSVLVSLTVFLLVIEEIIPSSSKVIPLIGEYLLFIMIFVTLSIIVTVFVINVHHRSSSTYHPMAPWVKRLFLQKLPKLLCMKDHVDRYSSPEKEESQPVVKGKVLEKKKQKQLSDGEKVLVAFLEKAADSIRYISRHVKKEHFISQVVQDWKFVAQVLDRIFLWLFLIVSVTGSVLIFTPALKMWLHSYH
T1 sequence (P17787 whole entry, the tested form may be a part): as the sequence (P17787 whole entry) above
T1 sequence (P32297 whole entry, the tested form may be a part): as the sequence (P32297 whole entry) above
Sequence of Neuronal acetylcholine receptor; alpha3/beta4 (P30926 whole entry): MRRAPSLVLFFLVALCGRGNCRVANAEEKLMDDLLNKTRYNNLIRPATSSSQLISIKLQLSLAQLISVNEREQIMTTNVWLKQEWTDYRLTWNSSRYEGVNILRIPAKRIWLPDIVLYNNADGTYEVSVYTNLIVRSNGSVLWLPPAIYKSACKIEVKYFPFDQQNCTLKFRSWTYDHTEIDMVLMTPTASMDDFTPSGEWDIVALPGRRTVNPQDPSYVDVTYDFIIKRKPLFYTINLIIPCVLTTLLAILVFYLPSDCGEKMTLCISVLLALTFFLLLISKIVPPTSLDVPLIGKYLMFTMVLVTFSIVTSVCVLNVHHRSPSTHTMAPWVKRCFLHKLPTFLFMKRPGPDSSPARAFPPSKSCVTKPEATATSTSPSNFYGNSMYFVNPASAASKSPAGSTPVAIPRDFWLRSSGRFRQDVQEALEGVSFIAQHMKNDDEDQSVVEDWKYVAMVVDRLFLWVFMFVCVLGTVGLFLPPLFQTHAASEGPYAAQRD
Sequence of Neuronal acetylcholine receptor; alpha3/beta4 (P32297 whole entry): as the sequence (P32297 whole entry) above
T2 sequence (P30926 whole entry, the tested form may be a part): as the sequence (P30926 whole entry) above
T2 sequence (Q15822 whole entry, the tested form may be a part): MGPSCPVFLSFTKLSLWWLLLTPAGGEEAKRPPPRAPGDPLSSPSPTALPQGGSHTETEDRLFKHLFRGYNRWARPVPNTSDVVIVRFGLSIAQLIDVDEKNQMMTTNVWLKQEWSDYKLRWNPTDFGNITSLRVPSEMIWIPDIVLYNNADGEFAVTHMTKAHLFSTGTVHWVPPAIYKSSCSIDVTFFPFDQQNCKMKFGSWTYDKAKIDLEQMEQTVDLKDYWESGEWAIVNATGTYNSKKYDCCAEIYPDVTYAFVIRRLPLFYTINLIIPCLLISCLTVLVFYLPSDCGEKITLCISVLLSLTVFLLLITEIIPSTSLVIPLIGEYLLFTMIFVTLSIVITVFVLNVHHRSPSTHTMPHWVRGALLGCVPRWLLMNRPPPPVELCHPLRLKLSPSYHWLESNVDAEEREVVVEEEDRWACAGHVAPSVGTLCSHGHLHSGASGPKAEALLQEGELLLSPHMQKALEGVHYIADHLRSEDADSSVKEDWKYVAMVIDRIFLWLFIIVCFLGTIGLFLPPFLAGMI

In the case of CC[C@H](C)[C@@H]1NC(=O)[C@H](CCC(=O)O)NC(=O)[C@@H]2CCCN2C(=O)[C@H](Cc2cnc[nH]2)NC(=O)[C@H](CC(N)=O)NC(=O)[C@H](C(C)C)NC(=O)[C@H](CC(N)=O)NC(=O)[C@@H]2CSSC[C@H](NC(=O)CN)C(=O)N[C@@H](CSSC[C@@H](C(N)=O)NC1=O)C(=O)N[C@@H](CO)C(=O)N[C@@H](Cc1cnc[nH]1)C(=O)N1CCC[C@H]1C(=O)N[C@@H](C(C)C)C(=O)N2 (H-GCCSHPVCNVNHPEIC-NH2; disulfide 2-8, 3-16), the Activity [1] was 2%, the Ratio IC50 (Homo sapiens [2]) was over 50000 and the pIC50 [3] was under 5.00. For the same compound, the inhibition [4] was 76%, the pIC50 [5] was under 5.00 and the Ratio IC50 (Rattus norvegicus [6]) was over 20000. The pIC50 [7] was under 5.00, the Ratio IC50 (Rattus norvegicus [8]) was over 20000 and the inhibition [9] was 81%. For the same compound, the inhibition [10] was 84%, the Ratio IC50 (Homo sapiens [11]) was 20100 and the inhibition [12] was 93%. It also gave a Ratio IC50 (Homo sapiens [13]) of over 50000, a pIC50 [14] of under 5.00 and a Ratio IC50 (Rattus norvegicus [15]) of over 20000. For the same compound, the inhibition [16] was 94%, the pIC50 [17] was 6.75 and the pIC50 [18] was 5.40. For the same compound, the pIC50 [19] was 9.70, the pIC50 [20] was 6.87 and the inhibition [21] was 76%. It also gave a Ratio IC50 (Rattus norvegicus [22]) of 227 and a pIC50 [23] of under 5.00.

Reference: ChEMBL document CHEMBL4811225 (J Med Chem, 2021)
